Series [1] has as its target T1, CYP2C in rat liver microsomes (CYP2C11) (Rattus norvegicus, UniProt P08683).
T1 sequence (P08683 1-500): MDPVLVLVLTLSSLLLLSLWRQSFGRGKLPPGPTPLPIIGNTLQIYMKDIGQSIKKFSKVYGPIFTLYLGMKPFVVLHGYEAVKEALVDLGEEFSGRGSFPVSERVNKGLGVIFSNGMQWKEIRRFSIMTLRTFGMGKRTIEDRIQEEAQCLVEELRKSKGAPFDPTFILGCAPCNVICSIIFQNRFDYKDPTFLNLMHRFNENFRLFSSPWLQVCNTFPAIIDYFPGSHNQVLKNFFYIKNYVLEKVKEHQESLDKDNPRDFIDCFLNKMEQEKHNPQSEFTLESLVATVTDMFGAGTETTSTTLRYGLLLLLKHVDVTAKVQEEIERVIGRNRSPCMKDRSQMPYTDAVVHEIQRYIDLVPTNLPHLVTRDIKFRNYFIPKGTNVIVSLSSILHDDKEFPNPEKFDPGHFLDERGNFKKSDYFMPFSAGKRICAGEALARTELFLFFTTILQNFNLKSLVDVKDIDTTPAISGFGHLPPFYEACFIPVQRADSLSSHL
Type of series: biochemical.

Series [2] has as its target CYP2C9 (Homo sapiens, UniProt P11712). In kind it is biochemical. As to conditions: human liver microsomes, pH 7.4, probe diclofenac (100 μmol/L), diclofenac hydroxylation.
Series [3] concerns rat CYP2C (rat liver microsomes). Type of series: biochemical. An outline of the steps: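 Rat liver microsomes (0.5 mg protein/mL) with 1 mmol/L NADPH in 100 mmol/L phosphate (pH 7.4), 37°C. Test compound in DMSO (20 μmol/L final) versus DMSO reference. Difference spectra (400–500 nm) were taken at 0–120 min, tracking A459 minus A500. Parent and catechol metabolites were quantified in parallel by HPLC of methanol-quenched aliquots taken at the same times. Mean ± SD, at least duplicates.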

Series [4] addresses T2, recombinant rat CYP2C11 (Rattus norvegicus, UniProt P08683).
T2 sequence (P08683 1-500): T1 sequence (P08683 1-500)
Briefly: Sesamin-induced difference spectrum of recombinant rat CYP2C11. In kind it is biochemical. As to conditions: recombinant rat CYP2C11, NADPH, 20 μmol/L sesamin. A digest of the protocol:
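Recombinant rat CYP2C11 from baculovirus-infected insect cells (50 pmol/mL) with 1 mmol/L NADPH in 100 mmol/L phosphate (pH 7.4) at 37°C. Test compound in DMSO (20 μmol/L final) went into the sample cuvette and an equal volume of DMSO into the reference. Difference spectra were recorded over 400–500 nm after 7 and 60 min incubation.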

The nature of series [5]: Pharmacokinetics of diclofenac in rats after 3 days administration of sesamin. As to conditions: for AUC(0-t) / Cmax / Tmax / half-life: rat, plasma, po, 10 mg/kg; for AUC(0-t): AUC0–24 h; for AUC(0-t) / Cmax / Tmax: diclofenac 10 mg/kg bw intragastric; for half-life: t1/2, diclofenac 10 mg/kg bw intragastric. In kind it is in vivo, rat.
The format of series [6] is in vivo, rat. As to conditions: rats.
Series [7] can be described thus: Plasma concentration of sesamin in rats. In kind it is in vivo. Conditions: rat, po, 100 mg/kg. A digest of the protocol: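 Test compound in corn oil was given intragastrically by feeding needle. The organic phase was dried and the residue taken up in 100 μL acetonitrile. HPLC: methanol/0.05% TFA gradient, fluorescence ex 298/em 325 nm; mean ± SD, n = 12.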
The nature of series [8]: Hepatic sesamin concentration in rats. Type of series: in vivo. Conditions: rat, liver, oral, 100 mg/kg.
Series [9] concerns rat CYP2C. In kind it is in vivo. As to conditions: rats, sesamin 0, 10, 100 mg/kg bw for 7 days. An outline of the steps: (§1)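 Male Sprague–Dawley rats were acclimated for 7 days before dosing. Liver microsomes: liver rinsed in ice-cold saline, homogenized in four volumes of ice-cold 1.15% KCl, spun at 10,000g for 20 min, then the supernatant at 100,000g for 60 min. The pellet was resuspended in 20 mmol/L phosphate buffer (pH 7.4) with 1.15% KCl. Protein was measured by bicinchoninate assay.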

Series [10] deals with CYP2C-mediated diclofenac hydroxylation activity. In kind it is in vivo, rat. Conditions: rats, sesamin 0, 10, 100 mg/kg bw for 7 days. An outline of the steps:
as §1

Series [11] in a line: Estimation of the maximum inlet concentration to the liver. Conditions: for absorption rate constant: assumed, roughly estimated from the data by Tomimori et al. [2013]; for maximum inlet concentration to the liver: humans, following the 50 mg oral dose, eqn. 1. The arrangement: species or system human.
For series [12] the following is noted: humans, sesamin supplement 50 mg/day for 28 days; ref Tomimori et al. [2013]; cited from earlier work.
For series [13] the following is noted: assumed; ref Moazzami et al. [2007]; cited from earlier work.
The subject of series [14] is CYP2C9. As to conditions: cited from earlier work.
Series [15] deals with CYP2D6. Conditions: CYP2D6 with MDMA in human liver microsomes; ref Heydari et al. [2004]; cited from earlier work. In general terms: Liver microsomes are a subcellular fraction often used to study metabolism.
The test system of series [16] is CYP2D6. As to conditions: humans; ref O'Mathuna et al. [2008]; cited from earlier work.
Setting [17] is: after sesamin 10 mg/kg bw for 3 days.
Where [18] appears, read: after sesamin 100 mg/kg bw for 3 days.
Setting [19] is: control (0 mg/kg bw sesamin for 3 days).

Several values for one entry are separate records, joined by “and”; a condition that tells them apart may be missing. Identical values can stand only once. Entries after “also recorded” stand apart in the source; their conditions may differ. Like-named read-outs stand apart in the source and are kept apart here.

The term kinact denotes the maximal first-order rate at which the target is inactivated. In general, Cmax refers to the highest concentration seen after dosing. As usually defined, the Tmax is the time from dosing to the highest level. Broadly, the AUC(0-t) is the area under the concentration-time curve up to a stated or last time point. Read a low AUC(0-t) as low exposure. The term half-life denotes how long it takes for the measured level to halve. A high value points to slow loss.

Chain of CYP2C9 (Homo sapiens, UniProt P11712) (P11712 whole entry): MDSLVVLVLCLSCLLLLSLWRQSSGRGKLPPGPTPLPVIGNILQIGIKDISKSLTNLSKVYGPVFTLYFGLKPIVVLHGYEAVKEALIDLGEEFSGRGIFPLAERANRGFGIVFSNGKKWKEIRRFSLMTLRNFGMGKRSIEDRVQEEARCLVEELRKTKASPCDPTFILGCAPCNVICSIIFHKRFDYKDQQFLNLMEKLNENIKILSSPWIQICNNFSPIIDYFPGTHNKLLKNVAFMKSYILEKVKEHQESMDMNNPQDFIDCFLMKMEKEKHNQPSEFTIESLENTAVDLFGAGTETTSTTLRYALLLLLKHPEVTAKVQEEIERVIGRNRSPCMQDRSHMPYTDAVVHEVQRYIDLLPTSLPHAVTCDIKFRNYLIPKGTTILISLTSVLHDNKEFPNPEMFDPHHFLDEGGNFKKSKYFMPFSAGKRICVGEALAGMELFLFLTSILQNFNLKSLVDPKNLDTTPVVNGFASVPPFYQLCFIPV

`c1cc2c(cc1[C@H]1OC[C@H]3[C@@H]1CO[C@@H]3c1ccc3c(c1)OCO3)OCO2` [sesamin]: the kinact in [1] was 0.00132 s⁻¹. In addition, the “inhibition of 4'- and 5-hydroxylation activities toward diclofenac” value in [1] (rat liver microsomes, sesamin 0-50 μmol/L, preincubation 0, 5, 10 min) was “time- and concentration-dependently inhibited”. In addition, in series [1] (read-out: kinact/Ki app), the kinact/KI was 48.3 M⁻¹ s⁻¹. In series [2], the kinact is 0.00217 s⁻¹ and the kinact/KI is 96.7 M⁻¹ s⁻¹. Also, in series [3] (rat liver microsomes), the “half-life time of the MI complex of sesamin” value is 0.167 h and the “time to disappearance of the 459 nm peak after the termination of the metabolism” value is reported as at most 30 min. Moreover, in series [3] (rat liver microsomes 0.5 mg/mL, 20 μmol/L sesamin, at 60 min), the “conversion of sesamin to SC-2 via SC-1” value was “almost all of sesamin was converted to SC-2 via SC-1”. Also, in series [3] (rat liver microsomes, NADPH, 20 μmol/L sesamin, 37°C), the “peak of sesamin-induced difference spectrum (MI complex)” value came to 459 nm. Besides, the “peak of sesamin-induced difference spectrum (MI complex)” value in [4] came to 459 nm. Moreover, in series [5] (sesamin 0, 10, 100 mg/kg bw for 3 days, then diclofenac 10 mg/kg bw), the “effect of sesamin on pharmacokinetic parameters of diclofenac (Cmax, Tmax, AUC)” value is given as “No significant differences”. Further, the “effect of sesamin on the diclofenac pharmacokinetics” value in [6] (sesamin 0, 10, 100 mg/kg bw and diclofenac 10 mg/kg bw simultaneously) is “no significant effects”. In addition, in [7], the Cmax is 33 ng/mL and 94 nM; the Tmax stood at 1.2 ± 0.6 h. For the same compound, in [8], the concentration at 1 h is 390 ng/g and 1.1 µM. The “expression of CYP2C protein in liver microsomes” value in series [9] was “no significant differences; also recorded: no remarkable change”. Also, the “diclofenac hydroxylation activity in liver microsomes” value in series [10] was “no significant effects; also recorded: no significant differences; also recorded: no remarkable change”. For the same compound, in series [11], the absorption rate constant was 0.5 h⁻¹ and the “maximum inlet concentration to the liver” value is given as 130 nmol/L. Also, the “accumulation after repeated administration” value in series [12] was “did not detect the accumulation; also recorded: no accumulation”. In [13], the fraction absorbed is 30%. In series [14] (CYP2C9 with sesamin in human liver microsomes, ref Yasuda et al. [2010]), the kinact was 0.13 min⁻¹.
For the compound `O=C(O)Cc1ccccc1Nc1c(Cl)cccc1Cl` [diclofenac], the AUC(0-t) in [5] (setting [17]) is 4620 ng·h/mL; in [5] (setting [18]), 6930 ng·h/mL; in series [5] (setting [19]), 4880 ng·h/mL; in series [6] (rat, plasma, po, 10 mg/kg, AUC0–24 h, diclofenac 10 mg/kg bw intragastric, control (0 mg/kg bw sesamin at same time)), 5480 ng·h/mL. The Cmax in series [5] (setting [17]) turned out to be 1200 ± 500 ng/mL; in series [5] (setting [18]), 1300 ± 600 ng/mL; in series [5] (setting [19]) it was 1800 ± 800 ng/mL; in series [6] (rat, plasma, po, 10 mg/kg, Cmax, diclofenac 10 mg/kg bw intragastric, control (0 mg/kg bw sesamin at same time)), 2100 ± 1700 ng/mL. Also, the Tmax is 7 min in [5] (setting [17]); 7.2 min in series [5] (setting [18]); 5.4 min in [5] (setting [19]); 5.6 min in series [6] (rat, plasma, po, 10 mg/kg, Tmax, diclofenac 10 mg/kg bw intragastric, control (0 mg/kg bw sesamin at same time)). Further, the half-life in [5] (setting [17]) was 14.8 ± 9.3 h; in [5] (setting [18]), 11.1 ± 6.8 h; in series [5] (setting [19]) it was 10.6 ± 2.9 h; in series [6] (rat, plasma, po, 10 mg/kg, t1/2, diclofenac 10 mg/kg bw intragastric, control (0 mg/kg bw sesamin at same time)), 9.8 ± 5.1 h.
For `CNC(C)Cc1ccc2c(c1)OCO2` (centres unmarked) [MDMA, 3,4-Methylenedioxymethamphetamine], in series [15], the maximal inactivation rate constant (kinact) was 0.12 to 0.26 min⁻¹. In series [16], the “increase of dextromethorphan AUC0-8 h when administered with MDMA” value is on record as “approximately 10 fold”, the “increase of dextromethorphan AUC after MDMA administration” value was “approximately 10 fold” and the “increase of dextromethorphan Cmax after MDMA administration” value is reported as “approximately 10 fold”.
For the compound `c1cc2c(cc1[C@H]1OC[C@H]3[C@@H]1CO[C@@H]3c1ccc3c(c1)OCO3)OCO2` [episesamin], in series [11], the absorption rate constant was 1.5 h⁻¹ and the “maximum inlet concentration to the liver” value is reported as 410 nmol/L. Further, in [12], the “accumulation after repeated administration” value is listed as “did not detect the accumulation; also recorded: no accumulation”. Besides, the “kinact/Ki value for recombinant human CYP2C9 relative to sesamin” value in [14] (recombinant human CYP2C9, ref previous studies of the authors) was “five times smaller”. Besides, the “kinact/Ki app for CYP2C9 relative to sesamin” value in series [14] (ref Yasuda et al. [2012]) is reported as “approximately one-fifth”.

(Values after article PMC4618645 (Pharmacology Research & Perspectives, 2015).)
